Test results as given in publication PMC11904481 (ESMO Open, 2025).

System: patients with locally advanced unresectable or metastatic, relapsed and/or refractory nonhematological malignancies
Experiment: Phase I safety: adverse events
Assay type: in vivo, human
How it was run: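 Adverse events were graded by NCI CTCAE v4.03 across three i.v. schedules of the test compound (0.45-11.3 mg/kg; weekly per 28-day cycle, or days 1, 4, 8 ±11, 15 per 21-day cycle). Special-interest events covered retinal dysfunction symptoms and documented retinal disorders. Clustered signs were grouped as 'infusion reaction'. QTc was calculated with the Fridericia correction.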

[1] = schedules 1/2 cohort 1, 0.45 mg/kg
[2] = schedules 1/2 cohort 2, 0.9 mg/kg
[3] = schedules 1/2 cohort 3, 1.8 mg/kg
[4] = schedules 1/2 cohort 4, 3.6 mg/kg
[5] = schedules 1/2 cohort 5, 5.4 mg/kg
[6] = schedules 1/2 cohort 6, 4.8 mg/kg
[7] = schedules 1/2 cohort 7, 5.4 mg/kg
[8] = schedules 1/2 cohort 8, 7.2 mg/kg
[9] = schedules 1/2 cohort 9, 9.6 mg/kg

## O=C1Nc2cc3[nH]nc(-c4ccncc4)c3cc2CN1Cc1ccccc1 [KO-947]
[1]
  Total number of AESI: 0 n
  Total number of treatment-related TEAEs: 2 n
  Treatment-related TEAE: Blurred vision: 0 n (%)
  Treatment-related TEAE: Dermatitis acneiform: 0 n (%)
  Treatment-related TEAE: Fatigue: 1 (100) n (%)
  Treatment-related TEAE: Headache: 0 n (%)
  Treatment-related TEAE: Nausea: 0 n (%)
  Treatment-related TEAE: QTc prolongation: 0 n (%)
  Treatment-related TEAE: Subretinal fluid: 0 n (%)
  Treatment-related TEAE: Vomiting: 0 n (%)
[2]
  AESI: Blurred vision: 0 n (%)
  AESI: Eye disorders: 0 n (%)
  AESI: Macular edema: 0 n (%)
  AESI: Retinal edema: 0 n (%)
  AESI: Subretinal fluid: 0 n (%)
  AESI: Vitreous floaters: 0 n (%)
  Patients with ≥1 AESI: 0 n (%)
  Patients with ≥1 treatment-related TEAE: 0 n (%)
  Total number of AESI: 0 n
  Total number of treatment-related TEAEs: 0 n
  Treatment-related TEAE: Blurred vision: 0 n (%)
  Treatment-related TEAE: Dermatitis acneiform: 0 n (%)
  Treatment-related TEAE: Fatigue: 0 n (%)
  Treatment-related TEAE: Headache: 0 n (%)
  Treatment-related TEAE: Nausea: 0 n (%)
  Treatment-related TEAE: QTc prolongation: 0 n (%)
  Treatment-related TEAE: Subretinal fluid: 0 n (%)
  Treatment-related TEAE: Vomiting: 0 n (%)
[3]
  AESI: Blurred vision: 0 n (%)
  AESI: Eye disorders: 0 n (%)
  AESI: Macular edema: 0 n (%)
  AESI: Retinal edema: 0 n (%)
  AESI: Subretinal fluid: 0 n (%)
  AESI: Vitreous floaters: 0 n (%)
  Patients with ≥1 AESI: 0 n (%)
  Patients with ≥1 treatment-related TEAE: 1 (100) n (%)
  Total number of AESI: 0 n
  Total number of treatment-related TEAEs: 1 n
  Treatment-related TEAE: Blurred vision: 0 n (%)
  Treatment-related TEAE: Dermatitis acneiform: 0 n (%)
  Treatment-related TEAE: Fatigue: 0 n (%)
  Treatment-related TEAE: Headache: 0 n (%)
  Treatment-related TEAE: Nausea: 0 n (%)
  Treatment-related TEAE: QTc prolongation: 0 n (%)
  Treatment-related TEAE: Subretinal fluid: 0 n (%)
  Treatment-related TEAE: Vomiting: 0 n (%)
[4]
  AESI: Blurred vision: 0 n (%)
  AESI: Eye disorders: 0 n (%)
  AESI: Macular edema: 0 n (%)
  AESI: Retinal edema: 0 n (%)
  AESI: Subretinal fluid: 0 n (%)
  AESI: Vitreous floaters: 0 n (%)
  Patients with ≥1 AESI: 0 n (%)
  Patients with ≥1 treatment-related TEAE: 2 (67) n (%)
  Total number of AESI: 0 n
  Total number of treatment-related TEAEs: 7 n
  Treatment-related TEAE: Blurred vision: 0 n (%)
  Treatment-related TEAE: Dermatitis acneiform: 0 n (%)
  Treatment-related TEAE: Fatigue: 0 n (%)
  Treatment-related TEAE: Headache: 1 (33) n (%)
  Treatment-related TEAE: Nausea: 1 (33) n (%)
  Treatment-related TEAE: QTc prolongation: 0 n (%)
  Treatment-related TEAE: Subretinal fluid: 0 n (%)
  Treatment-related TEAE: Vomiting: 1 (33) n (%)
[5]
  AESI: Blurred vision: 0 n (%)
  AESI: Eye disorders: 0 n (%)
  AESI: Macular edema: 0 n (%)
  AESI: Retinal edema: 0 n (%)
  AESI: Subretinal fluid: 0 n (%)
  AESI: Vitreous floaters: 0 n (%)
  Patients with ≥1 AESI: 0 n (%)
  Patients with ≥1 treatment-related TEAE: 7 (100) n (%)
  Total number of AESI: 0 n
  Total number of treatment-related TEAEs: 60 n
  Treatment-related TEAE: Blurred vision: 4 (57) n (%)
  Treatment-related TEAE: Dermatitis acneiform: 0 n (%)
  Treatment-related TEAE: Fatigue: 1 (14) n (%)
  Treatment-related TEAE: Headache: 1 (14) n (%)
  Treatment-related TEAE: Nausea: 1 (14) n (%)
  Treatment-related TEAE: QTc prolongation: 1 (14) n (%)
  Treatment-related TEAE: Subretinal fluid: 3 (43) n (%)
  Treatment-related TEAE: Vomiting: 0 n (%)
[6]
  AESI: Blurred vision: 0 n (%)
  AESI: Eye disorders: 1 (25) n (%)
  AESI: Macular edema: 0 n (%)
  AESI: Retinal edema: 0 n (%)
  AESI: Subretinal fluid: 1 (25) n (%)
  AESI: Vitreous floaters: 0 n (%)
  Patients with ≥1 AESI: 1 (25) n (%)
  Patients with ≥1 treatment-related TEAE: 3 (75) n (%)
  Total number of AESI: 3 n
  Total number of treatment-related TEAEs: 25 n
  Treatment-related TEAE: Blurred vision: 1 (25) n (%)
  Treatment-related TEAE: Dermatitis acneiform: 1 (25) n (%)
  Treatment-related TEAE: Fatigue: 0 n (%)
  Treatment-related TEAE: Headache: 1 (25) n (%)
  Treatment-related TEAE: Nausea: 1 (25) n (%)
  Treatment-related TEAE: QTc prolongation: 0 n (%)
  Treatment-related TEAE: Subretinal fluid: 1 (25) n (%)
  Treatment-related TEAE: Vomiting: 0 n (%)
[7]
  AESI: Blurred vision: 2 (67) n (%)
  AESI: Eye disorders: 3 (10) n (%)
  AESI: Macular edema: 0 n (%)
  AESI: Retinal edema: 0 n (%)
  AESI: Subretinal fluid: 2 (67) n (%)
  AESI: Vitreous floaters: 1 (33) n (%)
  Patients with ≥1 AESI: 3 (10) n (%)
  Patients with ≥1 treatment-related TEAE: 3 (100) n (%)
  Total number of AESI: 5 n
  Total number of treatment-related TEAEs: 18 n
  Treatment-related TEAE: Blurred vision: 2 (67) n (%)
  Treatment-related TEAE: Dermatitis acneiform: 1 (33) n (%)
  Treatment-related TEAE: Fatigue: 1 (33) n (%)
  Treatment-related TEAE: Headache: 1 (33) n (%)
  Treatment-related TEAE: Nausea: 2 (67) n (%)
  Treatment-related TEAE: QTc prolongation: 0 n (%)
  Treatment-related TEAE: Subretinal fluid: 2 (67) n (%)
  Treatment-related TEAE: Vomiting: 1 (33) n (%)
[8]
  AESI: Blurred vision: 2 (40) n (%)
  AESI: Eye disorders: 5 (10) n (%)
  AESI: Macular edema: 0 n (%)
  AESI: Retinal edema: 1 (20) n (%)
  AESI: Subretinal fluid: 2 (40) n (%)
  AESI: Vitreous floaters: 0 n (%)
  Patients with ≥1 treatment-related TEAE: 5 (100) n (%)
  Total number of AESI: 5 n
  Total number of treatment-related TEAEs: 14 n
  Treatment-related TEAE: Blurred vision: 2 (40) n (%)
  Treatment-related TEAE: Dermatitis acneiform: 2 (40) n (%)
  Treatment-related TEAE: Fatigue: 0 n (%)
  Treatment-related TEAE: Headache: 0 n (%)
  Treatment-related TEAE: Nausea: 0 n (%)
  Treatment-related TEAE: QTc prolongation: 0 n (%)
  Treatment-related TEAE: Subretinal fluid: 2 (40) n (%)
  Treatment-related TEAE: Vomiting: 1 (20) n (%)
[9]
  AESI: Blurred vision: 8 (89) n (%)
  AESI: Eye disorders: 8 (89) n (%)
  AESI: Macular edema: 1 (11) n (%)
  AESI: Retinal edema: 1 (11) n (%)
  AESI: Subretinal fluid: 3 (33) n (%)
  AESI: Vitreous floaters: 1 (11) n (%)
  Patients with ≥1 AESI: 8 (89) n (%)
  Patients with ≥1 treatment-related TEAE: 8 (89) n (%)
  Total number of AESI: 16 n
  Total number of treatment-related TEAEs: 39 n
  Treatment-related TEAE: Blurred vision: 8 (89) n (%)
  Treatment-related TEAE: Dermatitis acneiform: 1 (11) n (%)
  Treatment-related TEAE: Fatigue: 1 (11) n (%)
  Treatment-related TEAE: Headache: 0 n (%)
  Treatment-related TEAE: Nausea: 1 (11) n (%)
  Treatment-related TEAE: QTc prolongation: 4 (44) n (%)
  Treatment-related TEAE: Subretinal fluid: 3 (33) n (%)
  Treatment-related TEAE: Vomiting: 2 (22) n (%)
Schedules 1/2 total N = 34
  AESI: Blurred vision: 12 (35) n (%)
  AESI: Eye disorders: 17 (50) n (%)
  AESI: Macular edema: 1 (3) n (%)
  AESI: Retinal edema: 2 (6) n (%)
  AESI: Subretinal fluid: 8 (24) n (%)
  AESI: Vitreous floaters: 2 (6) n (%)
  Patients with ≥1 AESI: 17 (50) n (%)
  Patients with ≥1 treatment-related TEAE: 30 (88) n (%)
  Total number of AESI: 29 n
  Total number of treatment-related TEAEs: 166 n
  Treatment-related TEAE: Blurred vision: 17 (50) n (%)
  Treatment-related TEAE: Dermatitis acneiform: 5 (15) n (%)
  Treatment-related TEAE: Fatigue: 4 (12) n (%)
  Treatment-related TEAE: Headache: 4 (12) n (%)
  Treatment-related TEAE: Nausea: 6 (18) n (%)
  Treatment-related TEAE: QTc prolongation: 5 (15) n (%)
  Treatment-related TEAE: Subretinal fluid: 11 (32) n (%)
  Treatment-related TEAE: Vomiting: 5 (15) n (%)
Schedules 1 and 2
  grade ≥3 TEAE: QTc prolongation on ECG: 9%
  grade ≥3 TEAE: hypokalemia: 6%
  grade ≥3 TEAE: increased blood alkaline phosphatase: 6%
  grade ≥3 TEAE: increased gamma-glutamyl transferase: 15%
  grade ≥3 TEAE: lymphopenia: 6%
  grade ≥3 TEAE: rash: 6%
  patients discontinued owing to AEs: 3%
  patients with at least one AESI: 50%
  patients with grade ≥3 TEAEs: 50%
  treatment-related QTc prolongation: 15%
  treatment-related blurred vision: 50%
  treatment-related dermatitis acneiform: 15%
  treatment-related fatigue: 12%
  treatment-related headache: 12%
  treatment-related nausea: 18%
  treatment-related subretinal fluid: 32%
  treatment-related vomiting: 15%
